According to ChEMBL document CHEMBL1134841, “Antimalarial alkoxylated and hydroxylated chalcones [corrected]: structure-activity relationship analysis” (J Med Chem, 2001):

Assays:
Mus musculus [1] = test: Ratio of average life span of compound-treated mice (100 mg/kg, ip, 3 days) to that of mice receiving DMSO (T/C-untreated); type: functional
In short: (§1)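 Swiss albino mice (male, 4 weeks, ~25 g) inoculated ip with 10^7 P. berghei ANKA parasitized erythrocytes (day 0). Test compound 100 mg/kg/day ip in DMSO, days 1–3, three mice per compound. Control infected groups: DMSO or 4'-butoxy-2,4-dimethoxychalcone (100 mg/kg in DMSO, ip, days 1–3), or chloroquine (52 mg/kg ip in 0.5% Tween buffer pH 7.4, day 1). Survival followed; ratio of mean life spans.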

Mus musculus [2] = test: Ratio of average life span of compound-treated mice (100 mg/kg, ip, 3 days) to that of mice treated with 4''-butoxy-2,4-dimethoxychalcone (comp.41); type: functional; in short: as §1
[3] = Ratio of average life span of compound-treated mice (100 mg/kg, ip, 3 days) to that of mice treated with chloroquine (T/C-CQ); type: functional; in short: as §1
Plasmodium falciparum = test: Inhibition of [3H]hypoxanthine incorporation in Plasmodium falciparum K1; type: functional, organism-based; conditions: Plasmodium falciparum, 48 h
In short: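 K1 (chloroquine-resistant) parasites cultured in RPMI-1640 with 5% sodium bicarbonate and 10% type O human serum. DMSO stocks were serially diluted 10-fold in medium, covering a 10^6-fold range. Infected erythrocytes at 1–2% parasitemia and 1.5% hematocrit were incubated at 37 °C in a candle jar for 24 h. [3H]hypoxanthine was then added for a further 24 h, cells harvested and scintillation counted. IC50 from nonlinear logistic fit versus untreated control.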

With `CN(C)c1ccc(/C=C/C(=O)c2ccc(O)cc2)cc1` the T/C untreated (Mus musculus [1]) was 0.94, the “T/C 41” value (Mus musculus [2]) was 0.99 and the T/C-CQ [3] was 0.47. It also gave an IC50 (Plasmodium falciparum) of 17.7 µM.

In the case of `O=C(/C=C/c1ccc(Cl)cc1Cl)c1ccc(O)cc1O`, the T/C untreated (Mus musculus [1]) is reported as 1.32, the “T/C 41” value (Mus musculus [2]) is reported as 1.36 and the T/C-CQ [3] is reported as 0.94. The IC50 (Plasmodium falciparum) was 68.5 µM.

For `O=C(/C=C/c1cnc2ccccc2c1)c1ccc(O)cc1O`, the T/C untreated (Mus musculus [1]) was 1.08, the “T/C 41” value (Mus musculus [2]) was 1.11 and the T/C-CQ [3] was 0.77. The IC50 (Plasmodium falciparum) was 16.1 µM.
